Bioassay records from PubChem BioAssay.
Only some compounds are listed: those with a hit (about 1.2% of all), similar ones and a draw of the others.
A3G deaminase = inhibitors of human APOBEC3G DNA deaminase | Q9HC16 | recombinant A3G, ssDNA deamination FAM/TAMRA fluorescence | inhibition, % at 20 µM | 330,000 compounds, 0.28% hits | AID 493012;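 active = inhibition of at least 40% at 20 µM, with no more than 30% in the related APOBEC3A deaminase screen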;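 also: plate controls were DMSO wells with A3G for no effect and wells lacking A3G enzyme for full effect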
APOBEC3A inh = human APOBEC3A DNA deaminase inhibition; P31941; recombinant A3A, FAM/TAMRA ssDNA deamination fluorescence; inhibition, % at 20 µM; 330,000 compounds, 0.41% hits; AID 493011;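 active = at least 40% inhibition at 20 µM here, with at most 30% in a related deaminase screen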;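 also: plate controls were A3A with DMSO for no effect and wells lacking A3A enzyme for full effect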
ABHD5 PLIN5 PPI = ABHD5-PLIN5 protein interaction inhibition; AID 602281; Split G. princeps luciferase complementation, luminescence, 4 h; inhibition, % at 4 µM; 360,000 compounds, 0.78% hits;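 active = inhibition above the mean inhibition across every tested compound plus 3 SD, cut at about 22% in these data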;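 also: 0% = DMSO only wells and the 100% control is not disclosed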
Target sequence (Q00G26 whole entry, looked up): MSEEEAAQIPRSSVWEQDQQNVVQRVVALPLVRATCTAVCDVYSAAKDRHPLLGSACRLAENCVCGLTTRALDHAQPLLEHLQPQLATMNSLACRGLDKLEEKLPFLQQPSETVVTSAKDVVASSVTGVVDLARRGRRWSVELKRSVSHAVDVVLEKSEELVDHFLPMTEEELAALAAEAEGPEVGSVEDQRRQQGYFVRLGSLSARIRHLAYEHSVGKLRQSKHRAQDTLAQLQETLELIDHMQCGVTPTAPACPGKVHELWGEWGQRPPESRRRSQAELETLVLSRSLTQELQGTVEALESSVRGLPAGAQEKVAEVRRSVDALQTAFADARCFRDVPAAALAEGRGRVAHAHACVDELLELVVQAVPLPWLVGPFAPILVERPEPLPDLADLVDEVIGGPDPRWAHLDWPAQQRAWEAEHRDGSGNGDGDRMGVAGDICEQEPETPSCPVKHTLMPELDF
Target sequence (Q8WTS1 whole entry, looked up): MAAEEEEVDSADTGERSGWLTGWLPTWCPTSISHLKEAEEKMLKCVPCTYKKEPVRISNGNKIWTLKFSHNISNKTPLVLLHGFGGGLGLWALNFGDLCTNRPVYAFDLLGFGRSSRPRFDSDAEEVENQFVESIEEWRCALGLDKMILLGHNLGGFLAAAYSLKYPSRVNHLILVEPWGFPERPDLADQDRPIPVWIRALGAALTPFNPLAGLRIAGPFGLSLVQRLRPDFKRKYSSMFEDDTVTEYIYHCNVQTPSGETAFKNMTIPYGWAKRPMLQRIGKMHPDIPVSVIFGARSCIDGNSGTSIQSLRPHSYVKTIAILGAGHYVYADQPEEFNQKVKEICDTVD
FN deposition inh = fibronectin deposition inhibition; AID 743247; 350,000 compounds, 0.086% hits; inhibition, % at 12.6 µM; AH1F fibroblasts, Alexa488-fibronectin deposition fluorescence, overnight;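 active = mean inhibition across replicates of 30% or more, regardless of how many single replicates reach that level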;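 also: positive control wells lacked labelled fibronectin entirely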
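Assay system: AH1F fibroblast monolayer, labelled fibronectin deposition. Amount: 10000 cells per well. Also added: labelled fibronectin 24 nM. Compound: single-point pinned compound. Incubation: cell attachment 1 h, compound and FN exposure overnight. Detection: fluorescence after three HBSS washes, excitation 485 nm, emission 525 nm. Read-out: inhibition of fibronectin deposition signal.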
ABHD5-PLIN5 conf = ABHD5-PLIN5 interaction inhibition, confirmed; biochemical ABHD5-PLIN5 interaction, luminescence; inhibition, % at 4 µM; shares compounds with ABHD5 PLIN5 PPI; AID 651612; 2,200 compounds, 67% hits; in the data active = inhibition above about 23%;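 also: 0% = DMSO vehicle wells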
HNF4 split-luc = counter-screen for ABHD5-PLIN5 inhibitors: HNF4 split-luciferase | 2,200 compounds, 77% hits | shares compounds with ABHD5 PLIN5 PPI | inhibition, % at 4 µM | HNF4 dimerization, luminescence, biochemical | AID 651674;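 active = mean inhibition across replicate wells exceeding the computed hit threshold, cut at about 13% in these data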;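 also: light from luciferase halves that rejoin when HNF4 fusion proteins dimerize; 0% = DMSO only wells and the 100% control is not given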
* marks the source's active call; other numbers are inactive results.

Screening CN(C)C(=O)C[C@@H]1CC[C@@H]2[C@@H](COc3ccc(NS(=O)(=O)c4cccc(F)c4)cc3C(=O)N2C)O1 returned FN deposition inh -8.
CC(C)[C@H]1C(=O)N[C@H](c2ccc3c(c2)OCO3)CC=CC[C@@H](C)Oc2ccccc2C(=O)N1C (mixture of isomers) was read as FN deposition inh 8.
CCOC(=O)N1CCN(C(=O)Cc2cccc3ccccc23)CC1 was read as A3G deaminase -1, APOBEC3A inh -2, ABHD5 PLIN5 PPI 2 and FN deposition inh 8.
For COc1cc(/C=C2\CC/C(=C\c3cc(OC)c(O)c(OC)c3)C2=O)cc(OC)c1O the results were A3G deaminase 19, APOBEC3A inh 25, ABHD5 PLIN5 PPI 32*, FN deposition inh 1, ABHD5-PLIN5 conf 39* and HNF4 split-luc 39*.
For CC(=O)N(C)C[C@H]1Oc2ccccc2CC(=O)N(C)C[C@@H]1C the results were FN deposition inh -13.
For O=C(/C=C/c1cccc([N+](=O)[O-])c1)c1cccs1 the results were A3G deaminase -4, APOBEC3A inh -2, ABHD5 PLIN5 PPI 74*, FN deposition inh 6, ABHD5-PLIN5 conf 97* and HNF4 split-luc 102*.
COc1ccc(C(=O)c2coc3ccc(OC(C)=O)cc23)cc1 was read as A3G deaminase -2, APOBEC3A inh 0, ABHD5 PLIN5 PPI 2 and FN deposition inh -7.
CC(=O)N(C)C[C@@H]1Oc2cc(-c3cccc(C#N)c3)ccc2S(=O)(=O)N([C@H](C)CO)C[C@@H]1C was read as FN deposition inh 13.
COc1ccc(-c2nnc3sc(-c4ccco4)nn23)cc1OC was read as A3G deaminase 1, APOBEC3A inh 3, ABHD5 PLIN5 PPI -4 and FN deposition inh 5.
Screening CCCNC(=O)N[C@H]1CC[C@H](CC(=O)NC2CCCCC2)O[C@@H]1CO returned FN deposition inh -6.
For COc1cc(SC#N)ccc1N=Cc1c(C)[nH]n(-c2ccc(C)cc2C)c1=O the results were A3G deaminase -5, APOBEC3A inh -3, ABHD5 PLIN5 PPI 27*, ABHD5-PLIN5 conf 38* and HNF4 split-luc 26*.
For Cc1noc(C)c1NC(=O)N[C@@H]1C=C[C@@H](CC(=O)N2CCCCC2)O[C@H]1CO the results were FN deposition inh 5.
Screening C=CCn1c(SCC(=O)NCCCC(=O)OCC)nc2scc(-c3ccco3)c2c1=O returned A3G deaminase -5, APOBEC3A inh 1, ABHD5 PLIN5 PPI 30*, FN deposition inh -8, ABHD5-PLIN5 conf 7 and HNF4 split-luc 13*.
Screening O=C(C[C@@H]1CC[C@H](NC(=O)CN2CCOCC2)[C@H](CO)O1)NC1CCC1 returned FN deposition inh -2.
`CNC[C@H]1Oc2ccc(NS(=O)(=O)c3cccs3)cc2CC(=O)N([C@@H](C)CO)C[C@H]1C` gave FN deposition inh 0.
Screening CCN1/C(=C/c2ccc3ccccc3[n+]2CCCS(=O)(=O)[O-])C=Cc2cc(C)ccc21 returned ABHD5 PLIN5 PPI 13 and FN deposition inh -1.
Screening O=C(C[C@H]1C[C@H]2c3cc(NC(=O)c4cccnc4)ccc3O[C@H]2[C@H](CO)O1)NCc1ccccc1 returned FN deposition inh 3.
O=C(/C=C/c1ccc([N+](=O)[O-])cc1)c1cccnc1 was read as A3G deaminase 1, APOBEC3A inh 3, ABHD5 PLIN5 PPI 30*, FN deposition inh 2, ABHD5-PLIN5 conf 83* and HNF4 split-luc 93*.
`COc1ccc(/C=C\C(=O)CC(O)(c2ccccc2)C(F)(F)F)cc1` (configuration not stated) gave A3G deaminase -6, APOBEC3A inh -2, ABHD5 PLIN5 PPI 53*, FN deposition inh -14, ABHD5-PLIN5 conf 79* and HNF4 split-luc 55*.
For S=C(NCCCN1CCOCC1)N1CCN(c2nc(-c3ccccc3)cs2)CC1 the results were A3G deaminase 2, APOBEC3A inh 5, ABHD5 PLIN5 PPI 14 and FN deposition inh -22.
Screening CNC(=O)c1nnsc1S(=O)c1ccc(Cl)cc1 (configuration not stated) returned A3G deaminase -1, APOBEC3A inh 2, ABHD5 PLIN5 PPI 67*, ABHD5-PLIN5 conf 85* and HNF4 split-luc 104*.
Screening O=C(NCc1ccco1)Nc1ccc(Br)cc1 returned A3G deaminase -4, APOBEC3A inh -3 and ABHD5 PLIN5 PPI 14.
For CO[C@@H]1CN(C)C(=O)c2cc(NC(=O)Nc3cccc(Cl)c3)ccc2OC[C@H](C)N(C(=O)Nc2c(C)noc2C)C[C@H]1C the results were FN deposition inh 1.
COc1cc2cc(/C=C/C(=O)c3ccco3)c(Cl)nc2cc1OC was read as A3G deaminase -2, APOBEC3A inh -1, ABHD5 PLIN5 PPI 38*, FN deposition inh -14, ABHD5-PLIN5 conf 90* and HNF4 split-luc 82*.
For O=C(C=Cc1ccco1)c1ccco1 the results were ABHD5 PLIN5 PPI 16 and FN deposition inh 4.
For CC(C)c1ccc(/C=C(\c2nc3ccccc3[nH]2)S(=O)(=O)c2ccccc2)cc1 the results were A3G deaminase -7, APOBEC3A inh -2, ABHD5 PLIN5 PPI 75*, FN deposition inh 12, ABHD5-PLIN5 conf 90* and HNF4 split-luc 72*.
Screening CC(=O)C(C(C)=O)C1(O)C(=O)c2ccccc2C1=O returned A3G deaminase -5, APOBEC3A inh -2, ABHD5 PLIN5 PPI 41*, FN deposition inh -9, ABHD5-PLIN5 conf 4 and HNF4 split-luc 11.
CCC(=O)Nc1ccc2c(c1)C(=O)N(C)C[C@H](OC)[C@@H](C)CN(C(=O)Cc1ccccn1)[C@@H](C)CO2 was read as FN deposition inh -6.
For CCOc1ccc(C(C)=O)cc1N1C(=O)C2C3C=CC(O3)C2C1=O (configuration not stated) the results were A3G deaminase 49*, APOBEC3A inh -6, ABHD5 PLIN5 PPI 30*, ABHD5-PLIN5 conf 17 and HNF4 split-luc 80*.
For C[C@@H]1CN([C@H](C)CO)C(=O)c2cc(NC(=O)CCCN(C)C)ccc2O[C@@H](C)CCCCO[C@H]1CN(C)C(=O)CCCN(C)C the results were FN deposition inh -7.
Screening Cc1cc(C)nc(NS(=O)(=O)c2ccc(NCN3C(=O)c4ccccc4C3=O)cc2)n1 returned ABHD5 PLIN5 PPI 27*, FN deposition inh 2, ABHD5-PLIN5 conf 6 and HNF4 split-luc 6.
